Measured values as given in ChEMBL document CHEMBL2203165, “Glycolysis inhibitor screening identifies the bis-geranylacylphloroglucinol protonophore moronone from Moronobea coccinea” (2012).
Activity calls are given as the source filed them. The rule behind the calls is not given here.

What was measured:
MDA-MB-231 [1] = assay: Increase in cellular glucose consumption in human MDA-MB-231 cells at […] measured per ug of cellular protein after 24 hrs by enzyme based assay (reference value: 17.2 +/- 2 nmol/ug of cellular protein); type: functional
MDA-MB-231 [2] = assay: Effect on lactate production in human MDA-MB-231 cells at […] measured per ug of cellular protein after 48 hrs by enzyme based assay (reference value: 40.5 +/- 6 nmol/ug of cellular protein); type: functional
MDA-MB-231 [3] = assay: Inhibition of cell viability of human MDA-MB-231 cells at 30 mM after 48 hrs by sulforhodamine B method; type: functional, cell-based
Method in brief: (§1)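 MDA-MB-231 cells are plated at 3×10^4 per well in RPMI 1640 with 10% FBS. After 24 h, compound diluted in serum-free medium is added, with DMSO below 0.5%. Cells are incubated 48 h at 37 °C and viability is read by sulforhodamine B as % inhibition of untreated control. Concentration-response runs are in half-log steps.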

MDA-MB-231 [4] = assay: Increase in cellular glucose consumption in human MDA-MB-231 cells at […] measured per ug of cellular protein after 48 hrs by enzyme based assay (reference value: 43 +/- 8.4 nmol/ug of cellular protein); type: functional
MDA-MB-231 [5] = assay: Inhibition of cell viability of human MDA-MB-231 cells at 3 mM after 48 hrs by sulforhodamine B method in presence of 1 uM F1F0-ATPase inhibitor oligomycin; type: functional, cell-based
MDA-MB-231 [6] = assay: Inhibition of cell viability of human MDA-MB-231 cells at 3 mM after 48 hrs by sulforhodamine B method; type: functional; settings: MDA-MB-231, 48 h; method in brief: as §1
MDA-MB-231 [7] = assay: Inhibition of cell viability of human MDA-MB-231 cells at 10 mM after 48 hrs by sulforhodamine B method; type: functional, cell-based; method in brief: as §1
MDA-MB-231 [8] = assay: Inhibition of cell viability of human MDA-MB-231 cells at 1 mM after 48 hrs by sulforhodamine B method; type: functional; settings: MDA-MB-231, 48 h; method in brief: as §1
MDA-MB-231 [9] = assay: Effect on lactate production in human MDA-MB-231 cells at […] measured per ug of cellular protein after 24 hrs by enzyme based assay (reference value: 23.6 +/- 2 nmol/ug of cellular protein); type: functional
MDA-MB-231 [10] = assay: Inhibition of cell viability of human MDA-MB-231 cells at 3 mM after 48 hrs by sulforhodamine B method in presence of 1 uM mitochondrial ETC complex III inhibitor antimycin A; type: functional, cell-based
MDA-MB-231 [11] = assay: Increase in cellular glucose consumption in human MDA-MB-231 cells at 0.1 uM measured per ug of cellular protein after 24 hrs by enzyme based assay (reference value: 17.2 +/- 2 nmol/ug of cellular protein); type: functional
MDA-MB-231 [12] = assay: Increase in cellular glucose consumption in human MDA-MB-231 cells at 0.1 uM measured per ug of cellular protein after 48 hrs by enzyme based assay (reference value: 43 +/- 8.4 nmol/ug of cellular protein); type: functional
MDA-MB-231 [13] = assay: Effect on lactate production in human MDA-MB-231 cells at 0.1 uM measured per ug of cellular protein after 24 hrs by enzyme based assay (reference value: 23.6 +/- 2 nmol/ug of cellular protein); type: functional
MDA-MB-231 [14] = assay: Inhibition of cell viability of human MDA-MB-231 cells at 0.1 uM after 48 hrs by sulforhodamine B method; type: functional; settings: MDA-MB-231, 48 h; method in brief: as §1
MDA-MB-231 [15] = assay: Effect on lactate production in human MDA-MB-231 cells at 0.1 uM measured per ug of cellular protein after 48 hrs by enzyme based assay (reference value: 40.5 +/- 6 nmol/ug of cellular protein); type: functional
MDA-MB-231 [16] = assay: Increase in cellular glucose consumption in human MDA-MB-231 cells at 10 uM measured per ug of cellular protein after 24 hrs by enzyme based assay (reference value: 17.2 +/- 2 nmol/ug of cellular protein); type: functional
MDA-MB-231 [17] = assay: Decrease in mitochondrial membrane potential in human MDA-MB-231 cells assessed as decline in respiration rate at 3 uM after 48 hrs; type: functional, cell-based
Method in brief: (§2)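 Oxygen consumption of intact MDA-MB-231 or T47D cells measured with a Clark-type electrode, no FBS present; compound tested at 0.1, 0.3, 1 and 3 μM; rate normalized to untreated control. Average + standard deviation from three independent experiments (n = 3).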

MDA-MB-231 [18] = assay: Increase in cellular glucose consumption in human MDA-MB-231 cells at 1 uM measured per ug of cellular protein after 48 hrs by enzyme based assay (reference value: 43 +/- 8.4 nmol/ug of cellular protein); type: functional
MDA-MB-231 [19] = assay: Cytotoxicity against human MDA-MB-231 cells assessed as inhibition of cell proliferation/viability at 30 uM in presence of 0.1 uM rotenone mitochondrial electron transport inhibitor; type: functional
Method in brief: (§3)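 MDA-MB-231 cells in RPMI 1640 with 10% FBS, plated 3×10^4/well; after 24 h, compound diluted in serum-free medium added with or without rotenone (0.1 μM final), DMSO <0.5%. 48 h at 37 °C; viability by sulforhodamine B; % inhibition of untreated control; two independent experiments each in triplicate (n = 6).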

MDA-MB-231 [20] = assay: Effect on lactate production in human MDA-MB-231 cells at 10 uM measured per ug of cellular protein after 24 hrs by enzyme based assay (reference value: 23.6 +/- 2 nmol/ug of cellular protein); type: functional
MDA-MB-231 [21] = assay: Effect on lactate production in human MDA-MB-231 cells at 3 uM measured per ug of cellular protein after 24 hrs by enzyme based assay (reference value: 23.6 +/- 2 nmol/ug of cellular protein); type: functional
MDA-MB-231 [22] = assay: Increase in cellular glucose consumption in human MDA-MB-231 cells at 3 uM measured per ug of cellular protein after 48 hrs by enzyme based assay (reference value: 43 +/- 8.4 nmol/ug of cellular protein); type: functional
MDA-MB-231 [23] = assay: Increase in cellular glucose consumption in human MDA-MB-231 cells at 10 uM measured per ug of cellular protein after 48 hrs by enzyme based assay (reference value: 43 +/- 8.4 nmol/ug of cellular protein); type: functional
MDA-MB-231 [24] = assay: Cytotoxicity against human MDA-MB-231 cells assessed as inhibition of cell proliferation/viability at 0.1 to 10 uM in presence of 0.1 uM rotenone mitochondrial electron transport inhibitor; type: functional, cell-based; method in brief: as §3
MDA-MB-231 [25] = assay: Decrease in mitochondrial membrane potential in human MDA-MB-231 cells assessed as decline in respiration rate at 1 uM after 48 hrs; type: functional, cell-based; method in brief: as §2
MDA-MB-231 [26] = assay: Increase in cellular glucose consumption in human MDA-MB-231 cells at 3 uM measured per ug of cellular protein after 24 hrs by enzyme based assay (reference value: 17.2 +/- 2 nmol/ug of cellular protein); type: functional
T47D [27] = assay: Increase in cellular respiration in human T47D cells assessed as increase in oxygen consumption at 0.1 to 1 uM after 48 hrs; type: functional, cell-based; method in brief: as §2
T47D [28] = assay: Decrease in mitochondrial membrane potential in human T47D cells assessed as decline in respiration rate at 3 uM after 48 hrs; type: functional, cell-based; method in brief: as §2
MDA-MB-231 [29] = assay: Effect on lactate production in human MDA-MB-231 cells at 3 uM measured per ug of cellular protein after 48 hrs by enzyme based assay (reference value: 40.5 +/- 6 nmol/ug of cellular protein); type: functional
MDA-MB-231 [30] = assay: Effect on lactate production in human MDA-MB-231 cells at 1 uM measured per ug of cellular protein after 48 hrs by enzyme based assay (reference value: 40.5 +/- 6 nmol/ug of cellular protein); type: functional
MDA-MB-231 [31] = assay: Effect on lactate production in human MDA-MB-231 cells at 1 uM measured per ug of cellular protein after 24 hrs by enzyme based assay (reference value: 23.6 +/- 2 nmol/ug of cellular protein); type: functional
MDA-MB-231 [32] = assay: Increase in cellular respiration in human MDA-MB-231 cells assessed as increase in oxygen consumption at 0.1 to 1 uM after 48 hrs; type: functional, cell-based; method in brief: as §2
MDA-MB-231 [33] = assay: Increase in cellular glucose consumption in human MDA-MB-231 cells at 1 uM measured per ug of cellular protein after 24 hrs by enzyme based assay (reference value: 17.2 +/- 2 nmol/ug of cellular protein); type: functional
MDA-MB-231 [34] = assay: Effect on lactate production in human MDA-MB-231 cells at 10 uM measured per ug of cellular protein after 48 hrs by enzyme based assay (reference value: 40.5 +/- 6 nmol/ug of cellular protein); type: functional
MDA-MB-231 [35] = assay: Stimulation of oligomycin-induced state 4 respiration in human MDA-MB-231 cells at 1 uM; type: functional, cell-based
Method in brief: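 Oligomycin (1 μM) added to MDA-MB-231 cells in a Clark-type electrode chamber to initiate state 4 respiration. Compound (1 μM) then added and oxygen consumption followed. Rate normalized to untreated control.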

T47D [36] = assay: Decrease in mitochondrial membrane potential in human T47D cells assessed as decline in respiration rate at 1 uM after 48 hrs; type: functional, cell-based; method in brief: as §2

Q: Which results are given for `OC[C@H]1O[C@@H](O)C[C@@H](O)[C@@H]1O`?
A: Activity (MDA-MB-231 [1]): 22.5 nmol; Activity (MDA-MB-231 [2]): 52.8 nmol; inhibition (MDA-MB-231 [3]): Active; Activity (MDA-MB-231 [4]): 50.2 nmol; inhibition (MDA-MB-231 [5]): Active; inhibition at 3000 µM (MDA-MB-231 [6]): 8%; inhibition (MDA-MB-231 [7]): Active; inhibition at 1000 µM (MDA-MB-231 [8]): 4%; Activity (MDA-MB-231 [9]): 26.3 nmol; inhibition (MDA-MB-231 [10]): Active

Q: Which Activity (MDA-MB-231 [11]) does the source give for `C=C(C)[C@H]1Cc2c(ccc3c2O[C@@H]2COc4cc(OC)c(OC)cc4[C@@H]2C3=O)O1` [ROTENONE] here?
A: The Activity was 37.5 nmol.

Q: And the Activity (MDA-MB-231 [12])?
A: Its Activity is 177.6 nmol.

Q: What about the Activity (MDA-MB-231 [13]) of the same molecule?
A: Its Activity is 75.7 nmol.

Q: And the inhibition at 0.1 µM (MDA-MB-231 [14])?
A: The inhibition at 0.1 µM was 7%.

Q: And the Activity (MDA-MB-231 [15])?
A: Its Activity is 190.4 nmol.

Q: `CC(C)=CCC/C(C)=C/CC1(C/C=C(\C)CCC=C(C)C)C(O)=CC(=O)C(C(=O)c2ccccc2)=C1O` (stereo unspecified) [MORONONE] was tested. Which Activity (MDA-MB-231 [16]) did it give?
A: Its Activity is 45.8 nmol.

Q: What about the Activity (MDA-MB-231 [17]) of the same molecule?
A: The Activity was “Active”.

Q: What about the Activity (MDA-MB-231 [18]) of the same molecule?
A: The Activity was 44.7 nmol.

Q: What about the “inhibition (INH)” value (MDA-MB-231 [19]) of the same molecule?
A: Its value is 68%.

Q: And the Activity (MDA-MB-231 [20])?
A: Its Activity is 59.5 nmol.

Q: What about the Activity (MDA-MB-231 [21]) of the same molecule?
A: Its Activity is 25.4 nmol.

Q: What about the Activity (MDA-MB-231 [22]) of the same molecule?
A: The Activity was 73.4 nmol.

Q: What about the Activity (MDA-MB-231 [23]) of the same molecule?
A: Its Activity is 168.4 nmol.

Q: What about the Activity (MDA-MB-231 [24]) of the same molecule?
A: The Activity was “Active”.

Q: What about the Activity (MDA-MB-231 [25]) of the same molecule?
A: The Activity was “Active”.

Q: And the Activity (MDA-MB-231 [26])?
A: The Activity was 25.9 nmol.

Q: What about the Activity (T47D [27]) of the same molecule?
A: Its Activity is “Active”.

Q: And the Activity (T47D [28])?
A: Its Activity is “Active”.

Q: And the Activity (MDA-MB-231 [29])?
A: The Activity was 67.3 nmol.

Q: And the Activity (MDA-MB-231 [30])?
A: Its Activity is 49.3 nmol.

Q: And the Activity (MDA-MB-231 [31])?
A: The Activity was 21.9 nmol.

Q: What about the Activity (MDA-MB-231 [32]) of the same molecule?
A: The Activity was “Active”.

Q: What about the Activity (MDA-MB-231 [33]) of the same molecule?
A: Its Activity is 26.7 nmol.

Q: What about the Activity (MDA-MB-231 [34]) of the same molecule?
A: Its Activity is 168.5 nmol.

Q: And the Activity (MDA-MB-231 [35])?
A: Its Activity is “Active”.

Q: And the Activity (T47D [36])?
A: Its Activity is “Active”.
